TAAR1 antag = human TAAR1 antagonism | AID 624466 | inhibition, % at 3 µM | Q96RJ0 | 1.5% of 360,000 active | CHO RD-HGA16 TAAR1, Fluo-8 calcium fluorescence, antagonist;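 active = inhibition above a per-plate cutoff, the mean inhibition of test compounds on that plate plus 3 SD, cut at about 49% in these data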;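 also: 0% = DMSO plus EC80 beta-PEA response and 100% = DMSO alone without agonist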
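Test system: hTAAR1-expressing CHO RD-HGA16 cells, Gα16-coupled; Probe or stimulus: EC80 β-phenethylamine stimulus; Compound dosing: single nominal final test compound concentration of 3 µM; Timing: 140 s kinetic read after compound, 140 s after agonist; Signal: Fluo-8 calcium-sensitive fluorescence; Measure: % inhibition of agonist calcium response; Controls: DMSO and EC80 PEA controls.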
TAAR1 agonist = agonists of human TAAR1 | Q96RJ0 | CHO RD-HGA16 TAAR1, Fluo-8 calcium fluorescence; vehicle wells 0%, saturating PEA agonist 100% | activation, % at 3 µM | 0.99% of 360,000 active | AID 624467;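 active = activation above the mean activation of all test compounds in the run plus 3 SD, cut at about 38% in these data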
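System: CHO-derived RD-HGA16 cells with stable Gα16 and human TAAR1. Times: 17-24 h plating, Fluo-8 75 min 37 °C, 30 min RT. Measured by: calcium-sensitive Fluo-8 signal, excitation 470-495, emission 515-575 nm. Read-out basis: % activation relative to PEA EC100 response. Control set: DMSO and PEA EC100. Repeats: no replicates (n 1).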
CHO parental Ca = counter-screen for OX1R antagonists: effect in parental CHO cells | 0.63% of 330,000 active | parental CHO-K1, ATP-induced calcium, Fluo-8 fluorescence | inhibition, % at 5.6 µM | AID 463079;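 active = inhibition above that plate's mean sample inhibition plus 3 SD, cut at about 26% in these data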;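 also: 0% = ATP-challenged DMSO wells and 100% = DMSO wells without ATP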
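test system = CHO parental line | reagent = ATP stimulus | measured by = intracellular calcium via Fluo-8 no-wash fluorescent dye | control set = ATP and no-ATP DMSO wells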
OX1R antag-1 = blocks the human orexin 1 receptor; CHO/OX1R cells, Fluo-8 calcium fluorescence, orexin A; 0.43% of 330,000 active; inhibition, % at 5 µM; O43613;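 active = inhibition above its plate's threshold, mean inhibition of all tested compounds on the plate plus 3 SD, cut at about 37% in these data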;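 also: 0% = orexin A challenge wells and 100% = SB-334867-A antagonist wells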
Target sequence (O43613 whole entry, looked up): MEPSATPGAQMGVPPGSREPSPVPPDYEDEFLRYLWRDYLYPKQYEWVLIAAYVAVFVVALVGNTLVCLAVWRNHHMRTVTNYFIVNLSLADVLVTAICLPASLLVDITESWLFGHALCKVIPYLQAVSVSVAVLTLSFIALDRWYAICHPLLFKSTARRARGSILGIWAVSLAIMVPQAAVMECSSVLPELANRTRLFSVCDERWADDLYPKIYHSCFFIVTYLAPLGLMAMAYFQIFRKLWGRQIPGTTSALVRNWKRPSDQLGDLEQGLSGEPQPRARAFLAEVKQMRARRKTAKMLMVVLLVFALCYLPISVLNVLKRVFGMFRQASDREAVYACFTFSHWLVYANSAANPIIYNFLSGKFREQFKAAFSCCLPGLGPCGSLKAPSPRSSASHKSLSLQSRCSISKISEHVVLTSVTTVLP
OX1R antag-2 = antagonists of human orexin 1 receptor (OX1R); inhibition, % at 6.6 µM; O43613; OX1R-expressing cells, FRET antagonist read-out; 1.8% of 330,000 active; AID 485270; in the data active = inhibition mostly above about 38%, no sharp cut-off; inactive = mostly below about 40%;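 also: 0% = agonist challenge alone and 100% = reference antagonist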
Numbers without * were called inactive. Only some compounds are listed: those with a hit (about 4.6% of all), similar ones and a draw of the others.

For C=CCc1cccc(/C=N/NC(=O)C(=O)Nc2ccc(C)cc2)c1O the results were TAAR1 antag -3, TAAR1 agonist 6, CHO parental Ca -14, OX1R antag-1 -16 and OX1R antag-2 49*.
Screening O=c1c2sc(-c3ccccc3)cc2nc2n1CCC2 returned TAAR1 antag 8, TAAR1 agonist 3, CHO parental Ca -10, OX1R antag-1 -16 and OX1R antag-2 52*.
Screening COc1ccc(-c2cc(-c3ccccc3O)[nH]n2)cc1OC returned TAAR1 antag 2, TAAR1 agonist 3, CHO parental Ca -11, OX1R antag-1 -27 and OX1R antag-2 10.
`O=C(Nc1ccccc1Cl)N1CCCN(c2nc(-c3ccccc3)ns2)CC1` gave TAAR1 antag -16, TAAR1 agonist 0, CHO parental Ca 1, OX1R antag-1 15 and OX1R antag-2 74*.
For Cc1cc(C)n(CCc2nc(-c3cc4ccccc4o3)cs2)n1 the results were TAAR1 antag 19, TAAR1 agonist 24, CHO parental Ca 38*, OX1R antag-1 55* and OX1R antag-2 55.
`CCC(C)(C)NC(=O)C(C(C)C)N(CC1CCCO1)C(=O)CNS(=O)(=O)c1ccccc1` (stereo unspecified) gave TAAR1 antag -9, TAAR1 agonist 1, CHO parental Ca -25, OX1R antag-1 -22 and OX1R antag-2 30.
Cc1noc(C)c1COc1ccccc1C(=O)NCCc1ccc(F)cc1 was read as TAAR1 antag 14 and TAAR1 agonist 1.
Screening O=C(Nc1ccc(Cl)cn1)C1CCCN1S(=O)(=O)c1cccc2ccccc12 (stereo unspecified) returned TAAR1 antag 7, TAAR1 agonist 3, CHO parental Ca -10, OX1R antag-1 3 and OX1R antag-2 64*.
For O=C(COC(=O)[C@H](Cc1ccccc1)NC(=O)c1ccco1)Nc1ccccc1 the results were TAAR1 antag -12, TAAR1 agonist 6, CHO parental Ca -9, OX1R antag-1 -22 and OX1R antag-2 3.
CCN(CC)c1ccc2c(-c3ccc(S(=O)(=O)O)cc3S(=O)(=O)[O-])c3ccc(=[N+](CC)CC)cc-3oc2c1 was read as CHO parental Ca 75*, OX1R antag-1 93* and OX1R antag-2 -38.
CN(c1ccccc1)S(=O)(=O)c1cccc(C(=O)OCC(=O)NCc2ccco2)c1 was read as TAAR1 antag 2, TAAR1 agonist 4, CHO parental Ca -19, OX1R antag-1 -10 and OX1R antag-2 23.
`CCOC(=O)c1ccc(NC(=O)c2nc(S(=O)(=O)Cc3ccccc3)ncc2Cl)cc1` gave TAAR1 antag 16, TAAR1 agonist -2, CHO parental Ca 27, OX1R antag-1 73* and OX1R antag-2 13.
CC(C)(C)NC(=O)CSc1nc2ccc(NC(=O)CSc3nnc(N)s3)cc2s1 was read as TAAR1 antag 8, TAAR1 agonist 3, CHO parental Ca 3, OX1R antag-1 -6 and OX1R antag-2 17.
`Cc1cccc2nc(-c3ccccc3)c(-c3ccc(CN4CCC(n5cc(-c6ccccc6)[nH]c5=O)CC4)cc3)nc12` gave TAAR1 antag -9 and TAAR1 agonist 2.
`Cc1cccc(C)c1-n1c(C)nn(CC2CC2)c1=O` gave TAAR1 antag -16, TAAR1 agonist 8, CHO parental Ca 3, OX1R antag-1 -5 and OX1R antag-2 14.
S=c1nc2ccccc2c2nc(-c3ccccc3)[nH]n12 was read as TAAR1 antag -15, TAAR1 agonist 3, CHO parental Ca -6, OX1R antag-1 -4 and OX1R antag-2 65*.
Screening Cc1ccc(-c2nc3cccnc3s2)cc1NS(=O)(=O)c1cccs1 returned TAAR1 antag 7, TAAR1 agonist 1, CHO parental Ca -14, OX1R antag-1 -14 and OX1R antag-2 41*.

Source: PubChem BioAssay
